Bioassay records from PubChem BioAssay.
A selection: hits, their analogues and other compounds. The true share with any hit is near 1.8%.
NPY-Y1 PAM-ag: potentiates or activates human NPY-Y1 receptor; P25929; actives 0.37% (n = 220,000); activation, % at 3.6 µM; NPY-Y1 expressing cells, potentiator/agonist activation; AID 1304; in the data active = activation above about 33%, passing the limit was not always enough;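 also: cells stimulated with NPY at EC10 then isoproterenol at EC100; 0% = low agonist plus stimulus and 100% = saturating agonist plus stimulus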
NPY-Y1 antag: NPY-Y1 (human) receptor antagonism; P25929; HEK293-CNG Y1 cells, membrane potential fluorescence; NPY at EC95, then isoproterenol; inhibition, % at 3.6 µM; actives 1% (n = 200,000); AID 1040;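 active = inhibition above the campaign mean inhibition of all tested compounds plus 3 SD, cut at about 20% in these data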;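 also: 0% = DMSO wells given NPY plus isoproterenol and 100% = isoproterenol alone without NPY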
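Material: HEK293 cells co-expressing NPY Y1 receptor and cyclic-nucleotide gated channel. Timing: compound incubation 1 h at room temperature, readout 45 min post-stimulation. Signal: fluorescence, membrane potential probe.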
NPY2 pot ag: potentiates or activates human NPY-Y2 receptor | P49146 | cells expressing NPY-Y2, potentiator/agonist read-out | actives 0.45% (n = 220,000) | activation, % at 3.6 µM; in the data active = activation above about 27%;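 also: cells stimulated with NPY near EC25 plus isoproterenol at EC100; 0% = vehicle plus submaximal agonist and 100% = vehicle plus saturating agonist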
Target sequence (P49146 whole entry, looked up): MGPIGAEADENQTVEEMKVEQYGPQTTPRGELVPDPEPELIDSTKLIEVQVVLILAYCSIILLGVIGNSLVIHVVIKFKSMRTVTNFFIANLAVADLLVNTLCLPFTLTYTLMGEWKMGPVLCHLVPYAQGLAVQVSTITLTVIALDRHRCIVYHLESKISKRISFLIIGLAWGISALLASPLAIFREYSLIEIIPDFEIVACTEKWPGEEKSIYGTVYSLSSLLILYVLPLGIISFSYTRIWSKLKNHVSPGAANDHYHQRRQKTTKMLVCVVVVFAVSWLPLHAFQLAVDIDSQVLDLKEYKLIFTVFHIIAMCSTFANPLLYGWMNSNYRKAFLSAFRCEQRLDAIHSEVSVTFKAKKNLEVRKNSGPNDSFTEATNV
NPY Y2 blocker: blocks the human neuropeptide Y Y2 receptor; P49146; NPY-Y2 expressing cells, antagonist mode; inhibition, % at 2.7 µM; actives 0.99% (n = 140,000); AID 793; in the data active = inhibition above about 17%;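 also: 0% = vehicle with agonist challenge and 100% = reference antagonist with challenge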
NPY1 antag conf: confirmation of human neuropeptide Y receptor Y1 antagonists | shares compounds with NPY-Y1 antag | HEK293-CNG NPY-Y1, membrane potential fluorescence, cAMP; NPY challenge against isoproterenol-raised cAMP | inhibition, % at 3.6 µM | actives 21% (n = 1,200); in the data active = inhibition above about 20%;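 also: 0% = vehicle with agonist plus stimulus and 100% = stimulus alone without agonist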
NPY-Y2 antag ct: antagonizes human NPY-Y2, counter-screen to NPY-Y1 antagonists; shares compounds with NPY-Y1 antag; HEK293 NPY-Y2 CNG membrane potential fluorescence, antagonism; cells given NPY, then isoproterenol; inhibition, % at 3.6 µM; actives 28% (n = 1,200); AID 1255; in the data active = inhibition above about 17%;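 also: 0% = DMSO with agonist challenge and 100% = reference antagonist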
NPY-Y1 pot conf: confirmation of human NPY-Y1 receptor potentiators or agonists; shares compounds with NPY-Y1 PAM-ag; cell-based NPY-Y1 potentiator/agonist assay; activation, % at 3.6 µM; actives 20% (n = 280); AID 1546; in the data active = activation above about 45%;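 also: cells challenged with NPY at its EC10 plus isoproterenol stimulus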
NPY-Y2 counter: potentiates or activates NPY-Y2, counter-screen for NPY-Y1 hits. actives 20% (n = 280). HEK293-CNG cells, membrane-potential fluorescence (FLIPR), 1536-well. activation, % at 3.6 µM. shares compounds with NPY-Y1 PAM-ag
NPY-Y1 ag: counter-screen for NPY-Y1 potentiators: agonists of human NPY-Y1. activation, % at 3.6 µM. actives 50% (n = 280). HEK293 Y1-CNGC, membrane potential fluorescence, agonist mode. shares compounds with NPY-Y1 PAM-ag;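 active = percent activation above the mean of DMSO-only control wells plus 3 SD of those wells, cut at about 18% in these data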;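 also: cells challenged with isoproterenol plus Ro 20-1724 with no NPY in test wells; Y1 agonism lowers isoproterenol-driven cAMP and reduces probe fluorescence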
NPY-Y2 agonist: human NPY-Y2 agonism as NPY-Y1 counter-screen | shares compounds with NPY-Y1 PAM-ag | HEK293 Y2-CNGC, membrane potential fluorescence, agonist mode | activation, % at 3.6 µM | actives 67% (n = 280) | AID 1698;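 active = activation above the solvent-only control wells' mean plus 3 SD, cut at about 11% in these data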;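 also: 0% = DMSO with isoproterenol and 100% = 40 nM NPY maximal response; agonism lowers cAMP so well fluorescence drops in active wells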
CNGC inh 2: CNG channel inhibition, counter-screen for NPY-Y1 potentiators; shares compounds with NPY-Y1 PAM-ag; HEK293-CNG parental, isoproterenol cAMP, membrane potential fluorescence; inhibition, % at 3.6 µM; actives 42% (n = 280); AID 1704;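 active = inhibition above the mean of stimulated solvent-only control wells plus 3 SD, cut at about 22% in these data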;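 also: 0% = isoproterenol-stimulated DMSO wells and 100% = unstimulated DMSO wells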
NPY-Y2 confirm: confirmation of human NPY-Y2 receptor potentiators or agonists. activation, % at 3.6 µM. cell-based NPY-Y2 potentiator/agonist assay. shares compounds with NPY2 pot ag. actives 20% (n = 450). AID 1539
NPY-Y1 potentiator: counter-screen for NPY-Y2 potentiators or agonists: NPY-Y1 potentiators or agonists | shares compounds with NPY2 pot ag | Y1 HEK293-CNG cells, membrane potential fluorescence | activation, % at 3.6 µM | actives 20% (n = 450) | AID 1651; in the data active = activation above about 45%;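 also: cells stimulated with submaximal NPY then isoproterenol with phosphodiesterase inhibitor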
NPY-Y1 agonist 2: counter-screen for NPY-Y2 potentiators: agonists of human NPY-Y1. HEK293 Y1-CNGC, membrane potential fluorescence, agonism. AID 1702. activation, % at 3.6 µM. actives 37% (n = 450). shares compounds with NPY2 pot ag;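 active = activation above the mean of DMSO-only control wells plus 3 SD, cut at about 18% in these data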;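 also: cells stimulated with 1 µM isoproterenol plus the PDE inhibitor Ro 20-1724; 0% = isoproterenol with DMSO and no NPY and 100% = 40 nM NPY; Y1 agonists lower the membrane potential dye signal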
CNGC inh: counter-screen for NPY-Y2 potentiators: inhibitors of CNG channel activity | actives 32% (n = 450) | AID 1703 | inhibition, % at 3.6 µM | HEK293-CNG parental, isoproterenol cAMP, membrane potential fluorescence | shares compounds with NPY2 pot ag;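 active = inhibition above the control-well mean plus 3 SD of those wells, cut at about 22% in these data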;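 also: 0% = DMSO with isoproterenol and 100% = DMSO without isoproterenol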
Y2 agonist ctr: activates human NPY-Y2 receptor in potentiator counter-screen; shares compounds with NPY2 pot ag; HEK293 Y2/CNGC cells, membrane potential fluorescence, agonist mode; activation, % at 3.6 µM; actives 56% (n = 450);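 active = activation above the mean of solvent-only control wells plus 3 SD, cut at about 10% in these data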;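 also: cells stimulated by isoproterenol with no NPY added so direct agonism is tested; 0% = DMSO with isoproterenol alone and 100% = NPY at EC100 plus isoproterenol; agonism lowers probe fluorescence through less cAMP and CNG channel opening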
Active calls of the source: *; x = not tested or not shown; ! = not active in a repeat. Rule as the data show it, unless noted: active = activation above about 33%; inactive = the rest.

SMILES | NPY-Y1 PAM-ag | NPY-Y1 antag | NPY2 pot ag | NPY Y2 blocker | NPY-Y2 confirm | NPY-Y1 potentiator | NPY-Y1 agonist 2 | CNGC inh | Y2 agonist ctr | others
COc1ccc(O)c2c(=O)c3c(OC)cc4c(c3oc12)C1C=COC1O4 (stereo unspecified) | 56* | x | 23 | x | x | x | x | x | x | NPY-Y1 pot conf=73*;NPY-Y2 counter=63*;NPY-Y1 ag=69*;NPY-Y2 agonist=64*;CNGC inh 2=67*
CC(NCc1ccc(Cl)cc1)C(O)c1ccccc1 (stereo unspecified) | -10 | 9 | -15 | 7 | x | x | x | x | x
O=C1NC(=O)N(CC2CCCO2)C(=O)/C1=C/c1cccs1 (stereo unspecified) | 14 | x | 41* | x | 2 | 13 | 3 | 2 | 3
Fc1ccccc1CNC1CN2CCC1CC2 (stereo unspecified) | 11 | 9 | -4 | x | x | x | x | x | x
O=c1c2ccc(Cl)cc2[nH]c(=S)n1-c1cccnc1 | -17 | 1 | -14 | x | x | x | x | x | x
Cc1nn(Cc2ccccc2)c(Cl)c1C(=O)OCC(=O)Nc1cccc2ccccc12 | 25 | -5 | 45* | 12 | -19 | -20 | -12 | -14 | -8
Cc1cccc(N2CCc3c2nc2ccccc2c3N)c1 | -43 | 1 | 68*! | -1 | 28 | 39 | -18 | 1 | 23*
CCN(CCNc1ccc([N+](=O)[O-])c2cccnc12)S(=O)(=O)c1ccc(Cl)cc1 | 6 | 7 | 13 | 9 | x | x | x | x | x
O=c1c2ccccc2[nH]c(=S)n1-c1ccc(Br)cc1 | 19 | -5 | 32* | x | 5 | 17 | 0 | 11 | -1
COP(=O)(OC)C(Nc1ccccn1)c1ccccc1 (stereo unspecified) | -8 | 2 | 3 | 0 | x | x | x | x | x
Cc1nc2c(c(=O)[nH]1)C(c1ccc([N+](=O)[O-])cc1)c1c(c3ccccc3oc1=O)O2 (stereo unspecified) | 18 | x | -3 | x | x | x | x | x | x
CC(C)(O)[C@H]1O[C@H]2CC[C@@]3(C)[C@@](O)(CC[C@H]4Cc5c([nH]c6ccccc56)[C@@]43C)C2=CC1=O | 43* | -14 | 24 | x | x | x | x | x | x | NPY-Y1 pot conf=49*;NPY-Y2 counter=41*;NPY-Y1 ag=53*;NPY-Y2 agonist=43*;CNGC inh 2=44*
Cc1nnc2n1-c1ccc(Cl)cc1C(c1ccccc1)=NC2 | -2 | -2 | -23 | x | x | x | x | x | x
C=CCn1c(O)c(C(CC)=Nc2ccc(N(C)C)cc2)c(=O)[nH]c1=O | -3 | x | 25 | x | x | x | x | x | x
Clc1cccc(N2CCNCC2)c1Cl | 1 | 8 | 32* | 4 | 14 | 15 | 9 | 11 | 8
CCOC(=O)c1c(-n2c(C)cc(C=C3C(=O)NC(=O)NC3=O)c2C)sc2c1CCCC2 | 39* | -13 | 10 | 2 | x | x | x | x | x | NPY-Y1 pot conf=93*;NPY-Y2 counter=73*;NPY-Y1 ag=77*;NPY-Y2 agonist=68*;CNGC inh 2=28*
CC1(C)C2SCC(=O)N2CCN1CC(=O)NN (stereo unspecified) | -2 | x | -25 | x | x | x | x | x | x
O=c1cccc2n1CC1CC2CN(c2nc(N3CCCCC3)nc(N3CCCCC3)n2)C1 (stereo unspecified) | -20 | -1 | -5 | x | x | x | x | x | x
O=C1Nc2ccccc2/C1=C/c1nc2ccccc2c(=O)n1-c1ccc(O)cc1 | 44 | x | 42* | x | 33* | 44 | 29* | 35* | 33*
CN(C)c1ccc(-[n+]2c(-c3ccccc3)cc(-c3ccccc3)cc2-c2ccccc2)cc1 | 34 | 50* | 51* | x | 6 | -5 | -13 | -22 | 12* | NPY1 antag conf=35*;NPY-Y2 antag ct=18*
